This note sets out measurements from ChEMBL document CHEMBL1131029, “Synthesis and in vitro efficacy of transferrin conjugates of the anticancer drug chlorambucil” (J Med Chem, 1998).

In general, half-life refers to the time needed for the level to fall by half in the phase considered. Broadly, the IC50 is the concentration that gives 50% inhibition. Lower therefore signals greater potency in that assay.

A short description of series [1]: Time required to reduce the alkylating activity of 10% human blood serum from its initial value by 50%. The format is ADME, Plasma.
For series [2], the species on record is Homo sapiens. The series is described as follows: Alkylating activity of compound remaining after 24 hours of incubation with 10% human blood serum. It is filed as functional.
The species named for series [3] is Homo sapiens. As to the kind of experiment: Alkylating activity of compound remaining after 48 hours of incubation with 10% human blood serum. It is filed as functional.
For series [4], the species on record is Homo sapiens. As to the kind of experiment: Alkylating activity of compound remaining after 96 hours of incubation with 10% human blood serum. It is filed as functional.
For a further series, the system named is MOLT-4. As to the kind of experiment: In vitro inhibitory activity against acute lymphoblastic leukemia (MOLT4) cell line. The conditions noted are these: Homo sapiens. The format is functional, cell-based. An outline of the steps: (§1)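 MCF7 (trypsinized monolayer) or MOLT4 (suspension) cells in RPMI 1640 with 10% FCS, plated at 1.0 × 10^5 cells/mL and allowed 24 h recovery. Then 6 days continuous drug exposure, 0.15–40 µM, triplicate wells. Propidium iodide fluorescence read (ex 530/em 620) before and after freeze-kill; viable cells = FU2 − FU1; %T/C; IC50 as mean ± SD, n = 3.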

The test system of another series is MCF7. The series is described as follows: In vitro inhibitory activity against mammary carcinoma (MCF-7) cell line. The conditions noted are these: Homo sapiens. The format is functional, cell-based. An outline of the steps:
as §1

Take `O=C(CCCc1ccc(N(CCCl)CCCl)cc1)OCCN1C(=O)C=CC1=O`: in series [1], the half-life is 3.1 h. The Activity in the series listed under Homo sapiens [2] was 20.9%; in the series filed under Homo sapiens [3] it was 13.8%; in the series filed under Homo sapiens [4], 11%. This compound came in with an IC50 in the series on MOLT-4 of 7.8 µM.

`O=C(CCCc1ccc(N(CCCl)CCCl)cc1)N/N=C/CN1C(=O)C=CC1=O` showed a half-life in series [1] of 4 h. The Activity in the series listed under Homo sapiens [2] is listed as 25%; in the series listed under Homo sapiens [3] it was 19.5%; in the series filed under Homo sapiens [4] it was 15.2%. Further, the figures for the IC50 in the series with MCF7 and with MOLT-4 were 6.8 µM and 0.35 µM, respectively.

`O=C(CCCc1ccc(N(CCCl)CCCl)cc1)Oc1cccc(N2C(=O)C=CC2=O)c1`: the half-life in series [1] was 4.3 h. Moreover, the Activity was 22.3% in the series filed under Homo sapiens [2], 15.2% in the series filed under Homo sapiens [3] and 12.1% in the series listed under Homo sapiens [4]. This compound also registered an IC50 with MOLT-4 of 15.3 µM.

Take `C/C(=N\NC(=O)CCCc1ccc(N(CCCl)CCCl)cc1)c1cccc(N2C(=O)C=CC2=O)c1`: in series [1], the half-life was 4.5 h. Moreover, the Activity in the series listed under Homo sapiens [2] is given as 22.9%; in the series filed under Homo sapiens [3], 13.7%; in the series filed under Homo sapiens [4], 10.9%. Also, the IC50 in the series on MOLT-4 came to 3.3 µM.

The compound `O=C(CCCc1ccc(N(CCCl)CCCl)cc1)N/N=C/c1cccc(N2C(=O)C=CC2=O)c1` had a half-life in series [1] of 5.9 h. Further, the Activity in the series listed under Homo sapiens [2] came to 24.1%; in the series filed under Homo sapiens [3], 14.5%; in the series filed under Homo sapiens [4], 13.4%. The concentration for half-maximal inhibition (IC50) in the series with MCF7 amounted to 35.5 µM; in the series with MOLT-4, 7.5 µM.

`O=C(O)CCCc1ccc(N(CCCl)CCCl)cc1` [CHLORAMBUCIL] showed a half-life in series [1] of 4.5 h. In addition, the Activity in the series listed under Homo sapiens [2] was 12.2%; in the series listed under Homo sapiens [3], 6.6%. In addition, the values for the IC50 in the series on MCF7 and in the series on MOLT-4 were 24.6 µM and 6.3 µM, respectively.
